Experimental data from different studies.
Each line is one published result; the experiments were not run side by side.
Target: Mitogen-activated protein kinase kinase kinase 4 (MAP3K4, Homo sapiens, UniProt Q9Y6R4)

SMILES	read-out	method	tested at	remaining binding [%]
COc1ccnn2ncc(-c3ccnc(N(C)C)n3)c12	binding		1 µM	100
CN(C)C(=O)Cn1cc(-c2nc([C@@](C)(c3ccc(-c4cnc(N)nc4)cc3)C3CC3)no2)cn1	cell-free assay	competition with immobilised ligand	1 µM	91
F[C@@H]1CCN(c2nccc(-c3cnn4ncccc34)n2)C1	binding		1 µM	78
COc1cnc(Nc2cccc(S(N)(=O)=O)c2)nc1N1CCN(c2ccccc2)C(=O)C1	binding	competition with immobilised ligand	1 µM	100
C[C@@H]1CN(c2ccc3ncc(-c4ccc5[nH]nc(C6CC6)c5c4)n3n2)C[C@H](C)O1	binding	competition with immobilised ligand	0.5 µM	100
C[C@@]1(Cc2ccc(C#N)cc2)C(=O)N(c2cc(Cl)cc(Cl)c2)c2ncc(C(=O)NC3(c4nc(C5CCC5)no4)CC3)n21	cell-free assay	competition with immobilised ligand	1 µM	100
Nc1ncc2c(n1)-c1c([nH]c3ccc(C#CC4CC4)cc13)CCCC2	binding	competition with immobilised ligand	1 µM	92
O=C(Nc1c[nH]nc1C(=O)NC1CCNCC1)c1cc(F)cc(F)c1	binding	competition with immobilised ligand	1 µM	100
Cc1cnc(Nc2ccc(C(=O)N3CCC(N4CCCC4)CC3)cc2)nc1-c1cc2ccccc2s1	binding	competition with immobilised ligand	1 µM	32
C=CC(=O)N1CCC(C(=O)NCC(=O)N2CCN(c3nc(-c4cnc(N)nc4C(F)F)nc(N4CCOCC4)n3)CC2)CC1	binding	competition with immobilised ligand	1 µM	100
CN(C)c1nccc(-c2cnc3ncccn23)n1	binding		1 µM	100
C[C@H](c1ccnc(Nc2nc3ccc(-c4cc(N(C)C)ncn4)cc3[nH]2)c1)N1CCN(C(=O)CC(F)(F)F)CC1	cell-free assay	competition with immobilised ligand	0.1 µM	96
COc1cnc(Nc2cccc(S(N)(=O)=O)c2)nc1N1CCN(c2ccccc2)CC1	binding	competition with immobilised ligand	1 µM	100
O=C(c1ccc(Nc2ncc(Cl)c(-c3ccc(Cl)s3)n2)cc1)N1CCC(N2CCCC2)CC1	binding	competition with immobilised ligand	1 µM	61
N[C@H]1CCN(c2nccc(-c3cnn4ncccc34)n2)C1	binding		1 µM	100
COc1ccc2c(O[C@@H]3C[C@H]4C(=O)N[C@]5(C(=O)O)CC5/C=C\CCCCC[C@H](NC(=O)OC5CCCC5)C(=O)N4C3)cc(-c3csc(NC(=O)C(C)C)n3)nc2c1C (some centres unmarked)	cell-free assay	competition with immobilised ligand	1 µM	74
COc1ncc2cc3ccccc3nc2c1C#N	cell-free assay	competition with immobilised ligand	5 µM	91
CC1=C(C#N)C(c2ccc3c(c2)c(NC(=O)c2ccccc2C)nn3C)C(C#N)=C(C)N1	cell-free assay	competition with immobilised ligand	1 µM	84
O=C(NCCCN1CCOCC1)c1ccc(Nc2nccc(-c3cc4ccccc4s3)n2)cc1	binding	competition with immobilised ligand	1 µM	68
Cc1c[nH]c2nccc(Oc3c(F)cc(Nc4cc(Cl)nc(N)n4)cc3F)c12	cell-free assay	competition with immobilised ligand	0.1 µM	100
CC(C)(C)c1ccc(-c2nc(CBr)nn2-c2cccc(O)c2)cc1	cell-free assay	competition with immobilised ligand	10 µM	91
CC(=O)N1CCC(c2ccc(C(=O)NC3=NCCN3)cc2C(F)(F)F)CC1	cell-free assay	competition with immobilised ligand	1 µM	81
CN(C)c1ncc(F)c(-c2cnn3ncccc23)n1	binding		1 µM	100
